Source: ChEMBL document CHEMBL4414566, “Cytotoxicity and Anti-inflammatory Properties of Apigenin-Derived Isolaxifolin” (J Nat Prod, 2019)
Activity calls are given as the source filed them. The calls are words filed in the database; no cut-off is given here.

Experiments:
RAW264.7 [1] = assay: Antiinflammatory activity against LPS-activated mouse RAW264.7 cells assessed as reduction in TNFalpha mRNA expression at 3.1 uM preincubated with LPS for 24 hrs followed by compound addition and measured after 24 hrs by qRT-PCR analysis; format: functional, cell-based
In short: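 RAW 264.7 cells (DMEM, 10% FBS, 37 °C, 5% CO2) seeded at 1 × 10^5/well and held 4 h. LPS 1.0 μg/mL was added for 24 h, then medium was replaced with test agent (0.8, 1.6, 3.1 μM or 2.3, 4.6, 9.2 μM) for 24 h. TNF-α and IL-6 transcripts were quantified by real-time qPCR against GAPDH. Triplicates, mean ± SD.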

RAW264.7 [2] = assay: Antiinflammatory activity in mouse RAW264.7 cells assessed as inhibition of LPS-induced NO production at 0.8 to 3.1 uM measured after 24 hrs by griess reagent based assay; format: functional, cell-based
In short: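 Murine RAW 264.7 macrophages, 1 × 10^5/well, 4 h settling, then LPS (1.0 μg/mL) for 24 h. Medium was swapped for test solutions (0.8–3.1 μM or 2.3–9.2 μM), or DXM 254.8 μM as positive control, for another 24 h. Secreted NO was measured by Griess assay; TNF-α and IL-6 by ELISA. Run in triplicate, mean ± SD.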

[3] = Cytotoxicity against mouse RAW264.7 cells assessed as reduction in cell viability incubated for 24 hrs by MTT assay; format: cell-based; details: read-out: MNCC
In short: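 MTT viability assay: RAW 264.7 cells seeded at 2.5 × 10^4 cells/well, cultured 12 h, then given five concentrations from serial dilution (up to 6.2 or 9.2 μM; final DMSO <1%) for 24 h. Viability was calculated relative to untreated blank control; n = 3, mean ± SD.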

MDA-MB-231 [4] = assay: Induction of apoptosis in human MDA-MB-231 cells assessed as necrotic cells at 17.3 uM incubated for 48 hrs by annexin V-FITC/PI based flow cytometric analysis (Rvb= 0.74%); format: functional
MDA-MB-231 [5] = assay: Induction of apoptosis in human MDA-MB-231 cells assessed as viable cells at 17.3 uM incubated for 48 hrs by annexin V-FITC/PI based flow cytometric analysis (Rvb= 96.21%); format: functional; details: MDA-MB-231, 48 h, read-out: Activity
MDA-MB-231 [6] = assay: Induction of apoptosis in human MDA-MB-231 cells assessed as necrotic cells at 12.4 uM incubated for 48 hrs by annexin V-FITC/PI based flow cytometric analysis (Rvb= 0.74%); format: functional
MDA-MB-231 [7] = assay: Induction of apoptosis in human MDA-MB-231 cells assessed as late apoptotic cells at 12.4 uM incubated for 48 hrs by annexin V-FITC/PI based flow cytometric analysis (Rvb= 2.82%); format: functional
MDA-MB-231 [8] = assay: Induction of apoptosis in human MDA-MB-231 cells assessed as viable cells at 12.4 uM incubated for 48 hrs by annexin V-FITC/PI based flow cytometric analysis (Rvb= 96.21%); format: functional; details: MDA-MB-231, 48 h, read-out: Activity
MDA-MB-231 [9] = assay: Induction of apoptosis in human MDA-MB-231 cells assessed as necrotic cells at 8.6 uM incubated for 48 hrs by annexin V-FITC/PI based flow cytometric analysis (Rvb= 0.74%); format: functional
MDA-MB-231 [10] = assay: Induction of apoptosis in human MDA-MB-231 cells assessed as late apoptotic cells at 8.6 uM incubated for 48 hrs by annexin V-FITC/PI based flow cytometric analysis (Rvb= 2.82%); format: functional
MDA-MB-231 [11] = assay: Induction of apoptosis in human MDA-MB-231 cells assessed as increase in nuclear chromatin condensation incubated for 48 hrs by Hoechst 33258 staining based fluorescence microscopic method; format: functional, cell-based
In short: (§1)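 MDA-MB-231 cells were grown 24 h and treated with 8.6, 12.4 or 17.3 μM for 48 h. They were then fixed 10 min, washed three times in PBS and stained 5 min with Hoechst 33258. Nuclear condensation was imaged by fluorescence microscopy (excitation 350 nm, emission 460 nm).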

MDA-MB-231 [12] = assay: Induction of cell cycle arrest in human MDA-MB-231 cells assessed as accumulation of cells at S phase at 17.3 uM incubated for 48 hrs by PI/RNase staining based flow cytometric analysis (reference value: 39.2%); format: functional
In short: (§2)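 Cell-cycle analysis: MDA-MB-231 cells were preincubated 24 h, then treated with 8.6, 12.4 or 17.3 μM for 48 h. Cells were pelleted, fixed in 75% ethanol at −20 °C overnight, and stained with PI/RNase for 15 min in the dark at ambient temperature. About 10 000 cells per well were analyzed by flow cytometry for DNA content.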

MDA-MB-231 [13] = assay: Induction of cell cycle arrest in human MDA-MB-231 cells assessed as accumulation of cells at G0/G1 phase at 17.3 uM incubated for 48 hrs by PI/RNase staining based flow cytometric analysis (reference value: 50.4%); format: functional; in short: as §2
HCT-116 = assay: Antiproliferative activity against human HCT116 cells assessed as cell viability at >34.6 uM incubated for 48 hrs by methylene blue assay relative to control; format: functional
In short: (§3)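 MDA-MB-231, MCF-7, HepG2 and LNCaP cells were grown in DMEM; HCT-116 and LO-2 in RPMI-1640; all with 10% FBS at 37 °C, 5% CO2. Cells seeded at 1.5 × 10^5 cells/mL and incubated overnight (~12 h), then exposed to 6.2–30.9 μM or 23.1–185.0 μM (final DMSO <0.1%) for 48 h. Read by methylene blue staining; viability = Abs treated/Abs untreated × 100%, triplicate.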

LNCaP = assay: Antiproliferative activity against human LNCAP cells assessed as cell viability at >30.9 uM incubated for 48 hrs by methylene blue assay relative to control; format: functional; in short: as §3
MDA-MB-231 [14] = assay: Induction of cell cycle arrest in human MDA-MB-231 cells assessed as increase in accumulation of cells at G0/G1 phase incubated for 48 hrs by PI/RNase staining based flow cytometric analysis; format: functional
In short: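 Cells grown 24 h in DMEM/10% FBS at 37 °C, 5% CO2, then exposed 48 h to 8.6, 12.4 or 17.3 μM. Pelleted, fixed in 75% ethanol at −20 °C overnight, stained with PI-containing RNase 15 min in the dark at ambient temperature. About 10 000 cells per well analysed by flow cytometry. Triplicate, mean ± SD.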

MDA-MB-231 [15] = assay: Induction in apoptosis in human MDA-MB-231 cells assessed as apoptotic cell bodies formation at 17.3 uM incubated for 48 hrs by Hoechst 33258 staining based fluorescence microscopic method; format: functional; in short: as §1
MDA-MB-231 [16] = assay: Induction of mitochondrial membrane potential loss in human MDA-MB-231 cells cell population with mitochondrial membrane potential collapse by measuring green fluorescence at 8.6 uM incubated for 48 hrs by JC1 staining based flow cytometric analysis (reference value: 7.96%); format: functional
In short: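 MDA-MB-231 cells in DMEM/10% FBS exposed 48 h to 0, 8.6, 12.4 or 17.3 μM. Harvested cells stained with JC-1 for 15 min in the dark, then analysed by flow cytometry. Excitation 488 nm; green emission read at 525 nm, red at 590 nm. Output given as percent green-to-red fluorescence intensity ratio. Triplicate, mean ± SD.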

MDA-MB-231 [17] = assay: Induction of apoptosis in human MDA-MB-231 cells assessed as increase in late apoptotic cells population incubated for 48 hrs by annexin V-FITC/PI based flow cytometric analysis; format: functional, cell-based

Compound: CC(C)=CCc1c2c(c(O)c3c(=O)cc(-c4ccc(O)cc4)oc13)C=CC(C)(C)O2 [LAXIFOLIN]
- Activity (RAW264.7 [1]): Active
- inhibition (RAW264.7 [2]): Active
- MNTC at 24 h [3]: 3.1 µM
- Activity (MDA-MB-231 [4]): 5.57%
- viability at 17.3 µM (MDA-MB-231 [5]): 68.9%
- Activity (MDA-MB-231 [6]): 1.19%
- Activity (MDA-MB-231 [7]): 12.89%
- viability at 12.4 µM (MDA-MB-231 [8]): 85.3%
- Activity (MDA-MB-231 [9]): 1.04%
- Activity (MDA-MB-231 [10]): 9.8%
- Activity (MDA-MB-231 [11]): Dose-dependent effect
- Activity (MDA-MB-231 [12]): 26.8%
- Activity (MDA-MB-231 [13]): 63.3%
- Activity (HCT-116): 20%
- Activity (LNCaP): 20%
- Activity (MDA-MB-231 [14]): Dose-dependent effect
- Activity (MDA-MB-231 [15]): Active
- Activity (MDA-MB-231 [16]): 16.49%
- Activity (MDA-MB-231 [17]): Dose-dependent effect
